# Screening data: PubChem BioAssay, The Scripps Research Institute Molecular Screening Center
# Rows were chosen to be rich in hits. Some 1.8% of all compounds tested hit in one or more screens of this group.
# SIAE primary = human SIAE inhibitors, primary screen, biochemical, fluorescence polarization, FP-Rh probe, 1536-well HTS | Sialate O-acetylesterase (Homo sapiens), Q9HAT2 | actives 0.69% (n = 370,000) | inhibition, % at 9.66 µM | SIAE FP-Rh probe binding | AID 1053197, 2014;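 active means inhibition above a cutoff: mean of compounds within the control limits plus 3 SD of those, cut at about 17% in these data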
# Tn7 DDE FP = inhibitors of Tn7 peptide binding to fibrin DD(E), primary screen, biochemical, fluorescence polarization, human fibrin, Tn7 probe; FP displacement of FITC-Tn7 peptide from fibrin DD(E); 0% = median of compound wells per plate; inhibition, % at 8.3 µM; actives 0.13% (n = 370,000);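 active means inhibition above the mean of compounds falling within the control limits plus 3 SD of them, cut at about 14% in these data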
#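 system = human fibrin DD(E) protein | quantity = DD(E) 2 µM final | medium = Tris/NaCl/CaCl2 buffer, pH 7.8 | also added = labelled Tn7 tracer, 0.1 µM | compound dosing = single point at 8.3 µM | timing = compound with protein 10 min, then 3 h after probe, room temperature | signal = FP measurement | benchmarks = Aha-Tn7 high control | repeats = one replicate per compound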
# DDE Tn6 FP inh = inhibitors of Tn6 peptide binding to fibrin DD(E), primary screen, biochemical, fluorescence polarization, human fibrin, Tn6 probe; Fibrin DD(E) TRITC-Tn6 fluorescence polarization displacement; inhibition, % at 8.3 µM; actives 0.21% (n = 370,000);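 active means inhibition above a per-campaign cutoff: mean of compounds within control limits plus 3 SD, cut at about 15% in these data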
# mABHD4 FP = ABHD4 inhibitors, primary screen, biochemical, fluorescence polarization, mouse; purified mABHD4, FP-Rh probe fluorescence polarization; inhibition, % at 8.92 µM; actives 0.54% (n = 370,000); (Lyso)-N-acylphosphatidylethanolamine lipase (Mus musculus), Q8VD66;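 active means inhibition exceeding the mean over every tested compound plus 3 SD, cut at about 30% in these data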
#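 system = mouse ABHD4 enzyme, wild type | medium = HEPES pH 7.0, NaCl, Pluronic buffer | also added = FP-Rh probe | incubation = Enzyme–compound pre-incubation 45 min, then probe 60 min, both 25 °C | technique = fluorescence polarization, excitation 525 nm, emission 598 nm, BODIPY TMR filters | controls = S159A mutant high control, sample median low control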
# TCR-CD3 inh = inhibitors of human TCR-CD3 interaction, primary screen, biochemical, fluorescence, TAMRA-labeled TCR probe; T-cell receptor (TCR); inhibition, % at 9.4 µM; actives 0.37% (n = 360,000); in the data active means inhibition above about 19%;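 further: recombinant mutant TCR 2C K166C tagged with TAMRA read by polarization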
# HTRA1 inh = HTRA1 serine protease inhibitors, primary screen, biochemical, fluorescence polarization, HTS. recombinant HTRA1, FP-rhodamine activity-based probe. Q92743. AID 504803, 2011. actives 0.5% (n = 340,000). inhibition, % at 5.96 µM; in the data active means inhibition above about 36%
# Target sequence (Q92743 whole entry, looked up): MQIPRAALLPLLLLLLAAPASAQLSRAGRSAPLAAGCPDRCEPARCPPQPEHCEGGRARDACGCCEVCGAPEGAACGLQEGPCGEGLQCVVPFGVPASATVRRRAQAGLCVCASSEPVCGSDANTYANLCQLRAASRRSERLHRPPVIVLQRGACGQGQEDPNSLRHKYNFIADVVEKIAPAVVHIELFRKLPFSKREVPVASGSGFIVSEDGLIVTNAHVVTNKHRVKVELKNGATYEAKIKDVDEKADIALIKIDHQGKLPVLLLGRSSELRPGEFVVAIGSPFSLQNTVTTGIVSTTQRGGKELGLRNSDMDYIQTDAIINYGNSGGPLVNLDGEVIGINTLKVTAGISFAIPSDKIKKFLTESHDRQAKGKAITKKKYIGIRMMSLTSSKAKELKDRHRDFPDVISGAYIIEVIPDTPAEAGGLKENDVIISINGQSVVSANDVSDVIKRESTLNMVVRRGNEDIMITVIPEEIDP
# Tn7 DDE conf = inhibitors of Tn7 peptide binding to fibrin DD(E), confirmation, biochemical, fluorescence polarization, human fibrin, Tn7 probe | shares compounds with Tn7 DDE FP | FP displacement of TRITC-Tn7 peptide from DD(E); 0% set at plate's compound-well median | inhibition, % at 8.3 µM | actives 5% (n = 460);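 active means inhibition above the campaign cutoff, the mean of compounds within control limits plus 3 SD, cut at about 14% in these data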;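 further: displacers lower polarization since freed probe rises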
# DDE Tn7 FP ctr = counter-screen hit for Tn7 peptide-fibrin DD(E) binding disruption | TRITC-Tn7 probe displacement, fluorescence polarization | inhibition, % at 8.3 µM | shares compounds with Tn7 DDE FP | actives 3% (n = 460) | AID 720633;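 active means inhibition above the cutoff, the mean of compounds lying between the control bounds plus 3 SD of those compounds, cut at about 17% in these data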
# Tn6 DDE ctr = counter-screen hit for Tn6 peptide-fibrin DD(E) binding disruption. actives 2% (n = 680). TRITC-Tn6 fluorescence polarization displacement; 0% = median of compound wells, not DMSO. inhibition, % at 8.3 µM. shares compounds with DDE Tn6 FP inh. AID 720621;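 active means inhibition above the mean of test compounds lying between the control limits plus 3 SD of those, cut at about 14% in these data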
# Tn6 DDE conf = inhibitors of Tn6 peptide binding to fibrin DD(E), confirmation, biochemical, fluorescence polarization, human fibrin, Tn6 probe. inhibition, % at 8.3 µM. actives 10% (n = 680). FP displacement of TRITC-Tn6 peptide from DD(E); 0% = per-plate median of test wells. shares compounds with DDE Tn6 FP inh;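 active means inhibition above the mean of compounds lying within the control limits plus 3 SD, cut at about 16% in these data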
# mABHD4 conf = ABHD4 inhibitors, retest, confirmation, biochemical, fluorescence polarization, mouse. AID 720658, 2013. actives 55% (n = 1,800). purified mABHD4, FP-Rh probe fluorescence polarization. shares compounds with mABHD4 FP. inhibition, % at 8.92 µM;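 active means mean inhibition across replicates above the hit cutoff set in the primary screen, cut at about 30% in these data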
# SIAE confirm = human SIAE inhibitors, retest, confirmation, biochemical, fluorescence polarization, FP-Rh probe, triplicate | shares compounds with SIAE primary | SIAE FP-Rh activity-based probe | inhibition, % at 9.66 µM | actives 13% (n = 2,300) | AID 1117263, 2014;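 active means mean inhibition of the replicates above the hit cutoff set in the primary screen, cut at about 17% in these data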;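 further: inhibitors lower polarization as more probe stays unbound to SIAE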
# Numbers stand for hits; 0 = inactive; - = not tested or not shown.
SMILES,SIAE primary,Tn7 DDE FP,DDE Tn6 FP inh,mABHD4 FP,TCR-CD3 inh,HTRA1 inh,Tn7 DDE conf,DDE Tn7 FP ctr,Tn6 DDE ctr,Tn6 DDE conf,others
CCOC(=O)[C@]12CCCC=C1N(Cc1ccc(OC)cc1)C(=O)[C@@H]2CC(=O)N1CCN(C(=O)c2ccco2)CC1,0,0,0,0,-,-,-,-,-,-,
NS(=O)(=O)c1ccc(N/N=C/c2cn(-c3ccccc3)nc2-c2cccs2)cc1,23,14,0,0,0,0,0,0,-,-,SIAE confirm=0
O=C1C(NS(=O)(=O)c2ccc(Br)cc2)=C(N2CCCCC2)C(=O)c2ccccc21,0,0,0,0,0,0,-,-,-,-,
COc1ccc(Cn2nnnc2C(c2ccc(C)cc2)N2CCN(C3CCCC3)CC2)cc1 (configuration not stated),0,0,0,0,0,0,-,-,-,-,
O=C(NCCC1=CCCCC1)c1ccc(-n2cncn2)c([N+](=O)[O-])c1,0,24,162,0,0,0,0,0,0,0,
COc1ccc(N(Cc2cc3cc(OC)ccc3[nH]c2=O)C(=O)c2cccnc2)cc1,0,23,21,0,0,0,0,0,0,0,
CCn1c(=O)cc(SCC(=O)Nc2cccnc2)c2ccccc21,0,14,0,0,0,0,0,0,-,-,
COCCCNC(=S)NNC(=O)c1ccccn1,0,16,0,39,0,0,0,0,-,-,mABHD4 conf=44
COc1cccc(CNc2nc(NCc3ccccc3)nc3ccsc23)c1,0,0,0,0,0,-,-,-,-,-,
COc1cccc(NC(=O)Nc2nc3ncccn3c2-c2ccc(C)cc2)c1,0,0,0,0,-,-,-,-,-,-,
O=C(NCCCC1CCCC1)C1CCC(=O)N(Cc2ccc(Cl)cc2)C1 (configuration not stated),0,14.2,0,0,0,0,0,0,-,-,
CN(C)c1ccc(/C=C/c2ccc3ccccc3[n+]2C)cc1,0,0,0,0,0,0,-,-,-,-,
CN(CC(=O)Nc1ccccc1C(=O)NC1CC1)Cc1ccc(N(C)C)cc1,0,18,40,0,0,0,0,0,0,0,
C[C@@H](/C=C/C(=O)OC(C)(C)C)Sc1ccc(C(C)(C)C)cc1,0,0,0,0,-,-,-,-,-,-,
CCNC(=O)C1CCCN(C(=O)Cc2cccs2)CC1 (configuration not stated),0,15,18,0,0,-,0,0,0,0,
